Experimental data: ChEMBL document CHEMBL3407383, “Design, synthesis and biological profile of new inhibitors of multidrug resistance associated proteins carrying a polycyclic scaffold” (Eur J Med Chem, 2015)
Active and inactive are the calls of the source. The calls are words filed in the database; no cut-off is given here.

Biological target: T1, ATP-dependent translocase ABCB1 (Homo sapiens, UniProt P08183)
Experiment: Reversal of human MDR1-mediated drug efflux in mouse L5178 cells using rhodamine 123 as substrate assessed as fluorescence activity ratio at 4 uM incubated for 10 mins prior to substrate addition measured after 20 mins by FACScan flow cytometry relative to control
Format: cell-based
Details: l5178, 20 min

T1 sequence (P08183 whole entry): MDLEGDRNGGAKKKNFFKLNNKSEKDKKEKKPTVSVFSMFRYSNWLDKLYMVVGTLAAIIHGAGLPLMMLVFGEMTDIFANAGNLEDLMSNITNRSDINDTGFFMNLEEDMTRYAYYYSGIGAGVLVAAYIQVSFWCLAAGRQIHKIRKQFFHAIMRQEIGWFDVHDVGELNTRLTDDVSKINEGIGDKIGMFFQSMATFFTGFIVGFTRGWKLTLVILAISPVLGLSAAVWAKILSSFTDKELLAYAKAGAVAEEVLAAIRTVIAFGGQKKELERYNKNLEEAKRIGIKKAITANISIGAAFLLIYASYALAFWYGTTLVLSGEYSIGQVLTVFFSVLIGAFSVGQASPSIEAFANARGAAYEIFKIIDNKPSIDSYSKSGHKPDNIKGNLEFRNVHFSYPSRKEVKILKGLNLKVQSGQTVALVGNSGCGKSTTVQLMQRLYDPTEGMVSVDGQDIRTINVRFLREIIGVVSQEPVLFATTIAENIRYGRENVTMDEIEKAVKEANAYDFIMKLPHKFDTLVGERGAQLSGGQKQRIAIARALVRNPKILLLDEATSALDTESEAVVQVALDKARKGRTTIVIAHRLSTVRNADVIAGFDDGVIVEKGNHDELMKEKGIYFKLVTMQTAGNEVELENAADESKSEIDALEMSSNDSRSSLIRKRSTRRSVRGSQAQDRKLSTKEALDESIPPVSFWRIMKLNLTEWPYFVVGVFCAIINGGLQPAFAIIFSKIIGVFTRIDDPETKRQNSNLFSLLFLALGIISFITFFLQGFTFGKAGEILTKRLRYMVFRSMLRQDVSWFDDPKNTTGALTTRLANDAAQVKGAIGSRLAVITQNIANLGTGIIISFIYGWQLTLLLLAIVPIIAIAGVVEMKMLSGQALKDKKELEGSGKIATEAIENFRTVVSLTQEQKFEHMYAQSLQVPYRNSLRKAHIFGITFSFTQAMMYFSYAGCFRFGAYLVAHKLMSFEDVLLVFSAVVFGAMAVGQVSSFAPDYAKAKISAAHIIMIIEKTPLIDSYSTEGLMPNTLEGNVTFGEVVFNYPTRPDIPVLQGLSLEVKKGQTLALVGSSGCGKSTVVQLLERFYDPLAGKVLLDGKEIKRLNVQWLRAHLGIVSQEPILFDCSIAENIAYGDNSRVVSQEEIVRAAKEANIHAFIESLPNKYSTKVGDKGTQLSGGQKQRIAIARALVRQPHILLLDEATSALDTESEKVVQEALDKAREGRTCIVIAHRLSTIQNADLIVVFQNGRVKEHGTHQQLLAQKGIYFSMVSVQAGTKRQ

| Ratio | Structure (SMILES) |
| --- | --- |
| 28.27 | O=C1[C@@H]2[C@H]3c4ccccc4[C@H](c4ccccc43)[C@@H]2C(=O)N1CC#CCN1CCN(C(c2ccc(F)cc2)c2ccc(F)cc2)CC1 |

Biological target: T2, Multidrug resistance protein 1/Multidrug resistance associated protein 1 (Homo sapiens, UniProt P33527+P08183)
Experiment: Inhibition of MDR1/MRP1 overexpressed in doxorubicin-resistant human HL60R cells assessed as DXR accumulation at 0.4 uM incubated for 2 hrs prior to DXR challenge measured after 2 hrs by fluorescence assay relative to control
Format: cell-based
Details: not given
Procedure, shortened: (§1)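 HL60 and HL60R cells (2.5 × 10^5 cells/mL) preincubated 2 h with compound, then 2 h with 10 µM DXR. Washed twice in cold PBS, resuspended at 1 × 10^6 cells/mL. Anthracycline fluorescence read immediately by flow cytometry (excitation 488 nm, emission 600 nm, log scale). Mean ± SD, ≥3 independent experiments; one-way ANOVA versus HL60R.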

| inhibition (INH) | Structure (SMILES) |
| --- | --- |
| Not Active | COc1ccc(CCN(C)CC#CCN2C(=O)[C@@H]3[C@H]4c5ccccc5[C@H](c5ccccc54)[C@@H]3C2=O)cc1OC |
| Not Active | O=C1[C@@H]2[C@H]3c4ccccc4[C@H](c4ccccc43)[C@@H]2C(=O)N1CC#CCN1CCN(C(c2ccc(F)cc2)c2ccc(F)cc2)CC1 |

System: not listed separately
Experiment: Cytotoxicity against human HL60 cells assessed as effect on cell cycle at 10 uM
Format: cell-based
Details: hl-60, 10 µM

| Structure (SMILES) | Activity |
| --- | --- |
| COc1ccc(CCN(C)CC#CCN2C(=O)[C@@H]3[C@H]4c5ccccc5[C@H](c5ccccc54)[C@@H]3C2=O)cc1OC | Toxic |
| O=C1[C@@H]2[C@H]3c4ccccc4[C@H](c4ccccc43)[C@@H]2C(=O)N1CC#CCN1CCN(C(c2ccc(F)cc2)c2ccc(F)cc2)CC1 | Non-toxic |

System: not listed separately
Experiment: Cell cycle arrest in human HL60R cells assessed as exit from mitosis at 10 uM after 24 hrs by propidium iodide staining-based flow cytometry
Format: functional
Details: not given
Procedure, shortened: (§2)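 HL60R cells treated with compound plus 10 µM DXR for 24 and 48 h. Fixed in 70% ice-cold ethanol at -20 °C overnight, stained with PI 5 µg/mL plus DNase-free RNase A 10 µg/mL in PBS, 30 min at 37 °C in the dark. PI red fluorescence acquired on a linear scale at 600 nm by flow cytometry.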

| Structure (SMILES) | Activity |
| --- | --- |
| COc1cccc2c1C(=O)c1c(O)c3c(c(O)c1C2=O)C[C@@](O)(C(=O)CO)C[C@@H]3O[C@H]1C[C@H](N)[C@H](O)[C@H](C)O1 | inactive |

System: HL60R
Experiment: Induction of apoptosis in human HL60R cells assessed as chromatin condensation at 10 uM after 48 hrs by […] staining-based fluorescence microscopy
Format: functional, cell-based
Details: not given
Procedure, shortened: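 HL60R cells co-treated 48 h with 10 µM compound plus 10 µM DXR. Cytospun onto slides (150 g, 5 min), PBS-washed, fixed in 4% paraformaldehyde, permeabilized with 0.5% Triton X-100 for 5 min at 4 °C, stained with Hoechst 0,1 mg/mL. Nuclear morphology examined by fluorescence microscopy.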

| Structure (SMILES) | Activity |
| --- | --- |
| COc1cccc2c1C(=O)c1c(O)c3c(c(O)c1C2=O)C[C@@](O)(C(=O)CO)C[C@@H]3O[C@H]1C[C@H](N)[C@H](O)[C@H](C)O1 | Active |

Biological target: T1, ATP-dependent translocase ABCB1
Experiment: Reversal of human MDR1-mediated drug efflux in mouse L5178 cells using rhodamine 123 as substrate assessed as fluorescence activity ratio at 40 uM incubated for 10 mins prior to substrate addition measured after 20 mins by FACScan flow cytometry relative to control
Format: cell-based
Details: l5178, 20 min

| Ratio | Structure (SMILES) |
| --- | --- |
| 33.38 | O=C1[C@@H]2[C@H]3c4ccccc4[C@H](c4ccccc43)[C@@H]2C(=O)N1CC#CCN1CCN(C(c2ccc(F)cc2)c2ccc(F)cc2)CC1 |

Biological target: T2, Multidrug resistance protein 1/Multidrug resistance associated protein 1
Experiment: Inhibition of MDR1/MRP1 overexpressed in doxorubicin-resistant human HL60R cells assessed as DXR accumulation at 10 uM incubated for 2 hrs prior to DXR challenge measured after 2 hrs by fluorescence assay relative to control
Format: cell-based
Details: not given
Procedure, shortened: as §1

| inhibition (INH) | Structure (SMILES) |
| --- | --- |
| Not Active | C#CCN1C(=O)[C@@H]2[C@H]3c4ccccc4[C@H](c4ccccc43)[C@@H]2C1=O |
| Active | O=C1[C@@H]2[C@H]3c4ccccc4[C@H](c4ccccc43)[C@@H]2C(=O)N1CC#CCN1CCN(C(c2ccc(F)cc2)c2ccc(F)cc2)CC1 |

System: not listed separately
Experiment: Cytotoxicity against human HL60R cells assessed as cell viability at 10 uM by MTT assay
Format: cell-based
Details: not given

| Structure (SMILES) | Activity |
| --- | --- |
| COc1ccc(CCN(C)CC#CCN2C(=O)[C@@H]3[C@H]4c5ccccc5[C@H](c5ccccc54)[C@@H]3C2=O)cc1OC | Toxic |
| O=C1[C@@H]2[C@H]3c4ccccc4[C@H](c4ccccc43)[C@@H]2C(=O)N1CC#CCN1CCN(C(c2ccc(F)cc2)c2ccc(F)cc2)CC1 | Non-toxic |

System: not listed separately
Experiment: Cytotoxicity against human HL60 cells assessed as cell viability at 10 uM by MTT assay
Format: cell-based
Details: hl-60, 10 µM

| Structure (SMILES) | Activity |
| --- | --- |
| COc1ccc(CCN(C)CC#CCN2C(=O)[C@@H]3[C@H]4c5ccccc5[C@H](c5ccccc54)[C@@H]3C2=O)cc1OC | Toxic |
| O=C1[C@@H]2[C@H]3c4ccccc4[C@H](c4ccccc43)[C@@H]2C(=O)N1CC#CCN1CCN(C(c2ccc(F)cc2)c2ccc(F)cc2)CC1 | Non-toxic |

System: not listed separately
Experiment: Cell cycle arrest in human HL60R cells assessed as accumulation at G2/M phase at 10 uM after 24 hrs by propidium iodide staining-based flow cytometry
Format: functional
Details: not given
Procedure, shortened: as §2

| Structure (SMILES) | Activity |
| --- | --- |
| COc1cccc2c1C(=O)c1c(O)c3c(c(O)c1C2=O)C[C@@](O)(C(=O)CO)C[C@@H]3O[C@H]1C[C@H](N)[C@H](O)[C@H](C)O1 | Active |

System: HL60R
Experiment: Potentiation of doxorubicin-induced cytotoxicity in human HL60R cells at 10 uM incubated for 2 hrs prior to doxorubicin challenge measured after 24 to 48 hrs by trypan blue staining-based haemocytometry
Format: functional, cell-based
Details: not given
Procedure, shortened: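 HL60R cells seeded at 1.5 × 10^5 cells/mL; after 24 h, exposed to compound (10 µM) for 2 h, then 10 µM DXR added. Viable cells counted by Trypan Blue exclusion in a Bürker haemocytometer at 24 and 48 h. Mean ± SD, at least three independent experiments.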

| Structure (SMILES) | Activity |
| --- | --- |
| COc1ccc(CCN(C)CC#CCN2C(=O)[C@@H]3[C@H]4c5ccccc5[C@H](c5ccccc54)[C@@H]3C2=O)cc1OC | Active |
| O=C1[C@@H]2[C@H]3c4ccccc4[C@H](c4ccccc43)[C@@H]2C(=O)N1CC#CCN1CCN(C(c2ccc(F)cc2)c2ccc(F)cc2)CC1 | Active |

Biological target: T1, ATP-dependent translocase ABCB1
Experiment: Reversal of human MDR1-mediated drug efflux in mouse L5178 cells using rhodamine 123 as substrate assessed as fluorescence activity ratio at 0.8 uM incubated for 10 mins prior to substrate addition measured after 20 mins by FACScan flow cytometry relative to control
Format: cell-based
Details: l5178, 20 min
Procedure, shortened: (§3)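 L5178 MDR1-transfected and parental mouse lymphoma cells at 2 × 10^6/mL in serum-free McCoy's 5A. Preincubated with compound (0.4–40 µM) for 10 min at room temperature, then rhodamine-123 (5.2 µM final) added for 20 min at 37 °C; washed twice, resuspended in PBS, read by flow cytometry. Verapamil as positive control. R = (MDR treated/MDR control)/(parental treated/parental control).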

| Ratio | Structure (SMILES) |
| --- | --- |
| 8.22 | O=C1[C@@H]2[C@H]3c4ccccc4[C@H](c4ccccc43)[C@@H]2C(=O)N1CC#CCN1CCN(C(c2ccc(F)cc2)c2ccc(F)cc2)CC1 |

Biological target: T2, Multidrug resistance protein 1/Multidrug resistance associated protein 1
Experiment: Activity at human MDR1/MRP1 overexpressed in doxorubicin-resistant human HL60R cells assessed as ATP consumption at 10 uM after 2 hrs by luminescence assay (reference value: 6350 +/- 303 RLU)
Format: cell-based
Details: not given
Procedure, shortened: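 HL60R cells at 2.5 × 10^5 cells/mL exposed to 10 µM compound (DMSO solution) for 2 h at 37 °C, 5% CO2; washed twice in cold PBS, resuspended at 1 × 10^6 cells/mL. 1 × 10^5 cells lysed in swab by 20 s agitation; ATP read by luciferase/d-luciferin bioluminescence on a luminometer.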

| RLU | Structure (SMILES) |
| --- | --- |
| 2612 | COc1ccc(CCN(C)CC#CCN2C(=O)[C@@H]3[C@H]4c5ccccc5[C@H](c5ccccc54)[C@@H]3C2=O)cc1OC |
| 4276 | O=C1[C@@H]2[C@H]3c4ccccc4[C@H](c4ccccc43)[C@@H]2C(=O)N1CC#CCN1CCN(C(c2ccc(F)cc2)c2ccc(F)cc2)CC1 |

System: HL60R
Experiment: Potentiation of doxorubicin-induced cell cycle arrest in human HL60R cells assessed as accumulation at G0/G1 phase at 10 uM after 24 hrs by propidium iodide staining-based flow cytometry
Format: functional
Details: not given
Procedure, shortened: as §2

| Structure (SMILES) | Activity |
| --- | --- |
| COc1ccc(CCN(C)CC#CCN2C(=O)[C@@H]3[C@H]4c5ccccc5[C@H](c5ccccc54)[C@@H]3C2=O)cc1OC | Active |
| O=C1[C@@H]2[C@H]3c4ccccc4[C@H](c4ccccc43)[C@@H]2C(=O)N1CC#CCN1CCN(C(c2ccc(F)cc2)c2ccc(F)cc2)CC1 | Active |

Biological target: T1, ATP-dependent translocase ABCB1
Experiment: Reversal of human MDR1-mediated drug efflux in mouse L5178 cells using rhodamine 123 as substrate assessed as fluorescence activity ratio at 0.4 uM incubated for 10 mins prior to substrate addition measured after 20 mins by FACScan flow cytometry relative to control
Format: cell-based
Details: l5178, 20 min
Procedure, shortened: as §3

| Ratio | Structure (SMILES) |
| --- | --- |
| 5.19 | O=C1[C@@H]2[C@H]3c4ccccc4[C@H](c4ccccc43)[C@@H]2C(=O)N1CC#CCN1CCN(C(c2ccc(F)cc2)c2ccc(F)cc2)CC1 |

System: not listed separately
Experiment: Cytotoxicity against human HL60R cells assessed as effect on cell cycle at 10 uM
Format: cell-based
Details: not given

| Structure (SMILES) | Activity |
| --- | --- |
| COc1ccc(CCN(C)CC#CCN2C(=O)[C@@H]3[C@H]4c5ccccc5[C@H](c5ccccc54)[C@@H]3C2=O)cc1OC | Toxic |
| O=C1[C@@H]2[C@H]3c4ccccc4[C@H](c4ccccc43)[C@@H]2C(=O)N1CC#CCN1CCN(C(c2ccc(F)cc2)c2ccc(F)cc2)CC1 | Non-toxic |

System: HL60R
Experiment: Induction of apoptosis in human HL60R cells assessed as nuclear fragmentation at 10 uM after 48 hrs by […] staining-based fluorescence microscopy
Details: not given

| Structure (SMILES) | Activity |
| --- | --- |
| COc1cccc2c1C(=O)c1c(O)c3c(c(O)c1C2=O)C[C@@](O)(C(=O)CO)C[C@@H]3O[C@H]1C[C@H](N)[C@H](O)[C@H](C)O1 | Active |

System: not listed separately
Experiment: Lipophilicity, log P of the compound
Format: physicochemical
Details: octanol/water

| logP | Structure (SMILES) |
| --- | --- |
| 6.3 | O=C1[C@@H]2[C@H]3c4ccccc4[C@H](c4ccccc43)[C@@H]2C(=O)N1CC#CCN1CCN(C(c2ccc(F)cc2)c2ccc(F)cc2)CC1 |
